Molecules are shown by their SMILES.

The experiment deals with B16. The experiment in a line: Cytotoxicity against mouse B16 cells after 48 hrs. It counts as functional. The note with it: B16, 48 h, read-out: ID50 (the source's name). Summed up: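 Moderately pigmented B16 murine melanoma cells grown as monolayers in McCoy's 5A medium plus 10% fetal calf serum, in exponential growth at assay. Drug added 24 h after plating, incubation continued another 48 h. Four dose levels tested in triplicate, generally 0.1–1.0 mM (0.01–0.1 mM for one compound); ID50 reported as mM, SD within ±10% of mean.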
On to `N[C@@H](CCC(=O)Nc1ccc(O)cc1)C(=O)O`, for which the IC50 was determined as 100 µM.
The result for `N[C@@H](CCC(=O)Nc1cccc(O)c1)C(=O)O` reads 1000 µM.
Consider `N[C@@H](CCC(=O)Nc1ccc(O)c(O)c1)C(=O)O`, for which the IC50 came to 270 µM.
Regarding `COc1ccc(NC(=O)CC[C@H](N)C(=O)O)cc1`, the IC50 is above 1000 µM.
Take `N[C@@H](CCC(=O)Nc1ccc2c(c1)OCO2)C(=O)O`: the IC50 was above 1000 µM.
For `N[C@@H](CCC(=O)Nc1cc(O)ccc1O)C(=O)O`, the IC50 was 51 µM.
On to `N[C@@H](CC(=O)Nc1ccc(O)cc1)C(=O)O`, for which the IC50 came to 310 µM.
Regarding `N[C@@H](CCC(=O)O)C(=O)Nc1ccc(O)cc1`, the IC50 was above 1000 µM.
Turning to `NCCCC(=O)Nc1ccc(O)cc1`, the IC50 was above 1000 µM.
As to `O=C(O)CCCC(=O)Nc1ccc(O)cc1`, the IC50 was above 1000 µM.
In the case of `O=C(CCCC(=O)Nc1ccc(O)cc1)Nc1ccc(O)cc1`, the IC50 is above 1000 µM.

Values taken from ChEMBL document CHEMBL3243980, “Structural analogues of L-glutamic Acid gamma-(4-hydroxyanilide) and gamma-(3,4-dihydroxyanilde) as potential agents against melanoma” (1979).
